In ChEMBL document CHEMBL1124456, “Synthesis and structure-activity relationship of substituted tetrahydro- and hexahydro-1,2-benzisothiazol-3-one 1,1-dioxides and thiadiazinones: potential anxiolytic agents” (J Med Chem, 1989):
Values belong to the compound of their own block, whether it stands above or below them.

What was measured:
Rattus norvegicus [1] = organism: Rattus norvegicus; test: Anti-psychotic activity from the ability to block discrete trial conditioned avoidance response (CAR) of rats.; assay type: functional
How it was run: (§1)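 Discrete-trial conditioned avoidance in male CD rats kept at about 400–450 g body weight. Dosing was ip or po, 30 min before testing, with at least five rats per dose (20 or 40 mg/kg, or a dose range). Computer recorded intertrial, avoidance and escape responses and no-response trials. Avoidance-block trials were taken as % of total trials, with control avoidance set at 100%. AB50 came from a least-squares dose-effect regression line.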

[2] = biological target: D(2) dopamine receptor (Rattus norvegicus) (UniProt P61169); test: Inhibition of [3H]spiperone binding to Dopamine receptor D2 of rat limbic structures; assay type: tissue-based; design: concentration or dose not given beside the values; settings: Limbic system, concentration not given here
Sequence of D(2) dopamine receptor (Rattus norvegicus) (P61169 whole entry): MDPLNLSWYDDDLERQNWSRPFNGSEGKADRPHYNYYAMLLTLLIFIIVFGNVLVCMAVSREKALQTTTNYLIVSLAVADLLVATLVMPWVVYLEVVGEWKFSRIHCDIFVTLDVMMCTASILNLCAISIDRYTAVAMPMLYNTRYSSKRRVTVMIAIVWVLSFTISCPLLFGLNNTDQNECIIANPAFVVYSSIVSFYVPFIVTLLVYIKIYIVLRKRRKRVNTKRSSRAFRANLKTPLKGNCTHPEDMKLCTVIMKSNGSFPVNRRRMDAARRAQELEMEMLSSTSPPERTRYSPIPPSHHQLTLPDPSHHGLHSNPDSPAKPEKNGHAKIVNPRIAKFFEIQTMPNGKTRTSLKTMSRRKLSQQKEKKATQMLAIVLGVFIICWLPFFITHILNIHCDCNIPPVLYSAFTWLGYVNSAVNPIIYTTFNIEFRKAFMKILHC

[3] = biological target: T1, 5-hydroxytryptamine receptor 1A (Rattus norvegicus) (UniProt P19327); test: In vitro ability to inhibit [3H]-8-OH-DPAT binding to 5-hydroxytryptamine 1A receptor of rat hippocampus at 1 uM; assay type: tissue-based
T1 sequence (whole entry): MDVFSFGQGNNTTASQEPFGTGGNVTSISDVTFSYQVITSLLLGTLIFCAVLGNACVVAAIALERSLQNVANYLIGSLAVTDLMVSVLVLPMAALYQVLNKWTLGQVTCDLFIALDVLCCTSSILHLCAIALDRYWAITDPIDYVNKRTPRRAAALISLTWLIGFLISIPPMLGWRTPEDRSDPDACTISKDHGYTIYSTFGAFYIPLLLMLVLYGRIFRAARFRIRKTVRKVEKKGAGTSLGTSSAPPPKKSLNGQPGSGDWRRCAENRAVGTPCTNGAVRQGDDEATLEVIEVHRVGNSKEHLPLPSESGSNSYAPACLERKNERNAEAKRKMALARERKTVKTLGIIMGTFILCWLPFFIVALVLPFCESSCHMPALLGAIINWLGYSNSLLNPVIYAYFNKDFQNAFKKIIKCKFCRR

[4] = biological target: Adrenergic receptor alpha-1 (Rattus norvegicus) (UniProt P15823+P23944+P43140); test: Percent inhibition of Alpha-1 adrenergic receptor by 1 uM of compound; assay type: protein assay
Rattus norvegicus [5] = test: In vivo ability (10.0 mg/kg) was to antagonize serotonin syndrome in rat; assay type: functional
How it was run: (§2)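 Rat in vivo test adapted from published serotonin syndrome methods. Agents given ip; 5-MeO-DMT at 3.0 mg/kg ip was used to elicit the syndrome. Behaviour rated and reported as mean total score (±SEM).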

[6] = biological target: Adrenergic receptor beta (Rattus norvegicus) (UniProt P18090+P10608+P26255); test: Percent inhibition of Beta adrenergic receptor by 1 uM of compound; assay type: protein assay
Rattus norvegicus [7] = organism: Rattus norvegicus; test: Antipsychotic activity was evaluated from the ability to block discrete trial conditioned avoidance response (CAR) of rats; assay type: functional
How it was run: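 Male CD rats (about 400–450 g) trained in discrete-trial avoidance. Compound given ip or po 30 min before testing, at 20 or 40 mg/kg or over a dose range, with at least five rats per dose. Intertrial, avoidance, escape and no-response trials were recorded. Avoidance block is the percentage of trials without avoidance. AB50 comes from a least-squares dose–effect regression line.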

Rattus norvegicus [8] = test: In vivo ability (10.0 mg/kg) was to elicit serotonin syndrome in rat; assay type: functional; how it was run: as §2
[9] = biological target: GABA-A receptor; anion channel (Rattus norvegicus) (UniProt O09028+P15431+P18506+P18508+P19969+P20236+P23574+P23576+P28471+P28473+P30191+P62813+P63079+P63138+Q91ZM7+Q9ES14); test: Percent inhibition of GABA-A benzodiazepine receptor at 1 uM; assay type: protein-complex assay
How it was run: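 Incubated with 1.5×10^-9 M [³H]diazepam for 30 min at 4 °C, then filtered on GF/C and counted by scintillation. Nonspecific binding defined with 3×10^-6 M unlabelled diazepam.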

Rattus norvegicus [10] = test: Compound was tested for antagonism of apomorphine-induced climbing behavior, after intraperitoneal dosing.; assay type: functional; settings: ip
Rattus norvegicus [11] = test: Compound was tested for antagonism of apomorphine-induced stereotyped behavior, after intraperitoneal dosing.; assay type: functional; settings: ip
How it was run: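 High-dose apomorphine-induced stereotyped behavior procedure. Test agents were given ip at doses up to 60 mg/kg.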

[12] = biological target: D(2) dopamine receptor (Rattus norvegicus) (UniProt P61169); test: Inhibition of [3H]-spiperone binding to dopamine receptor D2 of rat limbic structures at 1 uM.; settings: Limbic system
[13] = biological target: T1, 5-hydroxytryptamine receptor 1A (Rattus norvegicus); test: In vitro ability to inhibit [3H]-8-OH-DPAT binding to 5-hydroxytryptamine 1A receptor of rat hippocampus.; assay type: tissue-based; settings: concentration not given here
[14] = biological target: T1, 5-hydroxytryptamine receptor 1A (Rattus norvegicus); test: In vitro ability to inhibit [3H]8-OH-DPAT binding to 5-hydroxytryptamine 1A receptor of rat hippocampus at 1 uM; assay type: tissue-based
[15] = biological target: D(2) dopamine receptor (Rattus norvegicus) (UniProt P61169); test: In vitro ability to inhibit [3H]spiperone binding to Dopamine receptor D2 of rat limbic structures at 10 uM; assay type: tissue-based; settings: Limbic system
[16] = biological target: T2, 5-hydroxytryptamine receptor 1A (Rattus norvegicus, UniProt P19327); test: In vitro ability to inhibit [3H]8-OH-DPAT binding to 5-hydroxytryptamine 1A receptor of rat hippocampus and the value ranges from 25 - 84; assay type: tissue-based
T2 sequence (P19327 whole entry): T1 sequence (whole entry)

Rattus norvegicus [17] = organism: Rattus norvegicus; test: Anti psychotic activity was evaluated from the ability to block discrete trial conditioned avoidance response (CAR) of rats and the value ranges from 32-61; assay type: functional; how it was run: as §1
Rattus norvegicus [18] = test: Compound was tested for antagonism of apomorphine-induced climbing behavior, after intraperitoneal dosing; 1.29-27.21; assay type: functional; settings: ip

Compound: Cl.O=C1C2C3C=CC(C3)C2S(=O)(=O)N1CCCCc1ccncc1 (stereo unspecified)
- AB50 (Rattus norvegicus [1]): 40 mg/kg
- inhibition [2]: 1%

Compound: Cl.O=C1c2ccccc2S(=O)(=O)N1CCCCN1CCn2cccc2C1
- AB50 (Rattus norvegicus [1]): >40 mg/kg
- inhibition [2]: 0%

Compound: O=C1CC2(CCCC2)CC(=O)N1CCCCN1CCN(c2ncccn2)CC1 [BUSPIRONE]
- inhibition [4]: 33%
- Mean (Rattus norvegicus [5]): 6.1
- inhibition [6]: 0%
- AB50 (Rattus norvegicus [7]): 32 mg/kg
- Mean (Rattus norvegicus [8]): 2.9
- inhibition [9]: 0%

Compound: Cl.O=C1[C@H]2C3CCC(O3)[C@H]2S(=O)(=O)N1CCCCc1ccncc1 (stereo partly specified)
- inhibition [14]: 0%
- inhibition [12]: 3%
- AB50 (Rattus norvegicus [1]): 40 mg/kg

Compound: CC1CC(=O)N(CCCCN2CCN(c3ncccn3)CC2)S(=O)(=O)N1.Cl (stereo unspecified)
- AB50 (Rattus norvegicus [1]): 40 mg/kg

Compound: Cl.Cl.O=C1C2C3C=CC(C4CC34)C2S(=O)(=O)N1CCCCN1CCN(c2ncccn2)CC1 (stereo unspecified)
- AB50 (Rattus norvegicus [1]): 40 mg/kg

Compound: Cl.O=C1c2ccccc2S(=O)(=O)N1CCCCN1CCN(c2nccnc2Cl)CC1
- AB50 (Rattus norvegicus [1]): 40 mg/kg

Compound: Cl.Cl.O=C1C2C3C=CC(CC3)C2S(=O)(=O)N1CCCCN1CCN(c2ncccn2)CC1 (stereo unspecified)
- AB50 (Rattus norvegicus [1]): 40 mg/kg

Compound: Cl.Cl.O=C1c2cscc2S(=O)(=O)N1CCCCN1CCN(c2ncccn2)CC1
- AB50 (Rattus norvegicus [1]): >20 mg/kg

Compound: Cl.O=C1C2C3C=CC(CC3)C2S(=O)(=O)N1CCCCc1ccncc1 (stereo unspecified)
- inhibition [14]: 35%
- AB50 (Rattus norvegicus [1]): >40 mg/kg
- inhibition [2]: 0%

Second part, led by results:

- inhibition [3]: 54%
- inhibition [2]: 10%
Compound: Cl.O=C1[C@@H]2C3CCC(O3)[C@@H]2S(=O)(=O)N1CCCCN1CCN(c2cncc(Cl)n2)CC1 (stereo partly specified)
- AB50 (Rattus norvegicus [1]): 40 mg/kg

- inhibition [3]: 61%
- inhibition [2]: 4%
Compound: CC1CC(=O)N(CCCCN2CCN(c3cncc(Cl)n3)CC2)S(=O)(=O)N1.Cl.Cl.Cl (stereo unspecified)
- AB50 (Rattus norvegicus [1]): 32 mg/kg

- inhibition [12]: 0%
Compound: Cl.Cl.O=C1C2C3CCC(O3)C2S(=O)(=O)N1CCCCN1CCN(c2ncccn2)CC1 (stereo unspecified)
- ED50 (Rattus norvegicus [10]): 16 mg/kg
- ED50 (Rattus norvegicus [11]): 34 mg/kg
- AB50 (Rattus norvegicus [1]): >40 mg/kg

- inhibition [12]: 14%
- inhibition [13]: 52%
Compound: Cl.Cn1nnnc1N1CCN(CCCCN2C(=O)c3ccccc3S2(=O)=O)CC1
- AB50 (Rattus norvegicus [1]): 40 mg/kg

- inhibition [15]: 66%
Compound: CC1=C(C)CC2C(C1)C(=O)N(CCCCN1CCN(c3cncc(Cl)n3)CC1)S2(=O)=O.Cl.Cl.Cl (stereo unspecified)
- AB50 (Rattus norvegicus [1]): 40 mg/kg

- inhibition [3]: 7%
- inhibition [2]: 0%
Compound: Cl.O=C1C2C3CCC(CC3)C2S(=O)(=O)N1CCCCC1CCN(c2cncc(Cl)n2)CC1 (stereo unspecified)
- AB50 (Rattus norvegicus [1]): >40 mg/kg

- Ki [16]: 45 nM
- inhibition [2]: 98%
Compound: Cl.Cl.Cl.O=C1C2C3CCC(C3)C2S(=O)(=O)N1CCCCN1CCN(c2cccc(Cl)c2)CC1 (stereo unspecified)
- AB50 (Rattus norvegicus [17]): 41 mg/kg
- ED50 (Rattus norvegicus [18]): 16 mg/kg
- ED50 (Rattus norvegicus [11]): 34 mg/kg

- inhibition [2]: 6%
Compound: Cl.O=C1c2ccccc2S(=O)(=O)N1CCCCN1CCN(c2cncc(Cl)n2)CC1
- AB50 (Rattus norvegicus [1]): 40 mg/kg
